Hits are enriched below; roughly 4.6% of the tested compounds scored in any of these assays.
TAAR1 agonist: agonists of human TAAR1; CHO RD-HGA16 TAAR1, Fluo-8 calcium fluorescence; vehicle wells 0%, saturating PEA agonist 100%; activation, % at 3 µM; 0.99% of 360,000 active; AID 624467;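 active means activation above the mean activation of all test compounds in the run plus 3 SD, cut at about 38% in these data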
Target sequence (Q96RJ0 whole entry, looked up): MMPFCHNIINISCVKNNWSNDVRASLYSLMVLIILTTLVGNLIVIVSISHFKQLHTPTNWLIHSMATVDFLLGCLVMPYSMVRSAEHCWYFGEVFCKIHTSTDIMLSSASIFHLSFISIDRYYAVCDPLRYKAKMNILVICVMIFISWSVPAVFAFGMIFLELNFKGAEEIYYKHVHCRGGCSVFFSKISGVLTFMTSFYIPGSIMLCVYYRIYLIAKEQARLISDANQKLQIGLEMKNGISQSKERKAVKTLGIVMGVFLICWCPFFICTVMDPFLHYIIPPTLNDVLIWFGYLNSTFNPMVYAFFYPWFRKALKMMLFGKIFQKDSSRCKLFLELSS
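Assay system: CHO-derived RD-HGA16 cells with stable Gα16 and human TAAR1; timing: 17-24 h seeding, 75 min 37 °C dye, 30 min RT; read-out: % activation from peak over basal fluorescence ratio, DMSO-to-PEA scaled; measured by: kinetic Fluo-8 calcium fluorescence; benchmarks: low control DMSO, high control PEA (EC100); doses: 3 µM single concentration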
OX1R antag-1: blocks the human orexin 1 receptor | OX1R-expressing cells, FRET antagonist read-out | inhibition, % at 6.6 µM | 1.8% of 330,000 active | AID 485270; in the data active means inhibition mostly above about 38%, no sharp cut-off; inactive means mostly below about 40%;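 further: 0% = agonist challenge alone and 100% = reference antagonist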
CHO parental Ca: counter-screen for OX1R antagonists: effect in parental CHO cells. parental CHO-K1, ATP-induced calcium, Fluo-8 fluorescence. inhibition, % at 5.6 µM. 0.63% of 330,000 active. AID 463079;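 active means inhibition above that plate's mean sample inhibition plus 3 SD, cut at about 26% in these data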;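 further: 0% = ATP-challenged DMSO wells and 100% = DMSO wells without ATP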
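Test system: untransfected parental CHO cell line. Compound: one dose, 5.6 µM nominal. Detection: intracellular calcium via Fluo-8 no-wash fluorescent dye. Measure: % inhibition. Benchmarks: ATP-challenged DMSO wells low, unchallenged DMSO wells high.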
TAAR1 antag: antagonists of human TAAR1. Q96RJ0. CHO RD-HGA16 TAAR1, Fluo-8 calcium fluorescence, antagonist. inhibition, % at 3 µM. 1.5% of 360,000 active. AID 624466;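 active means inhibition above a per-plate cutoff, the mean inhibition of test compounds on that plate plus 3 SD, cut at about 49% in these data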;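 further: 0% = DMSO plus EC80 beta-PEA response and 100% = DMSO alone without agonist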
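Assay system: RD-HGA16 CHO cells with stable hTAAR1 and Gα16 / Reagent: EC80 β-phenethylamine stimulus / Doses: 3 µM, single point / Timing: dye loading 75 min at 37 °C, then 30 min room temperature / Measured by: Fluo-8 intracellular calcium dye fluorescence, real-time kinetic reads / Controls: vehicle wells and EC80 agonist wells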
OX1R antag-2: blocks the human orexin 1 receptor. O43613. CHO/OX1R cells, Fluo-8 calcium fluorescence, orexin A. inhibition, % at 5 µM. 0.43% of 330,000 active;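 active means inhibition above its plate's threshold, mean inhibition of all tested compounds on the plate plus 3 SD, cut at about 37% in these data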;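 further: 0% = orexin A challenge wells and 100% = SB-334867-A antagonist wells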
GPR7 antagonist: antagonists of human GPR7 (neuropeptides B/W receptor 1). P48145. GPR7-expressing cells, fluorescence antagonist assay. inhibition, % at 4.4 µM. 1.1% of 290,000 active. AID 1861; in the data active means inhibition above about 16%, passing the limit was not always enough;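 further: cells stimulated with the agonist NPW; 0% = agonist with vehicle and 100% = vehicle without agonist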
Target sequence (P48145 whole entry, looked up): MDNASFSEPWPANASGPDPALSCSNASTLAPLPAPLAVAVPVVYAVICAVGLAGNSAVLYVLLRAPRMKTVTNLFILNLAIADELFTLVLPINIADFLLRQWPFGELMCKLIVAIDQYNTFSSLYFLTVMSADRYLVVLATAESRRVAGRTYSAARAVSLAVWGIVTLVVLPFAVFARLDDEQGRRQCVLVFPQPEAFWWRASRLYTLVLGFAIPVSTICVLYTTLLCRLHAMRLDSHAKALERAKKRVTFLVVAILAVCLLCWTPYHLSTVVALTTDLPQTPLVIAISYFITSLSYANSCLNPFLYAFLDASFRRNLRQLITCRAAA
GPR7 antag conf: human GPR7 antagonism, confirmation assay. GPR7-expressing cells, calcium fluorescence antagonist mode. AID 1952. 52% of 2,400 active. inhibition, % at 4.4 µM. shares compounds with GPR7 antagonist; in the data active means inhibition above about 24%;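 further: stimulated with the GPR7 agonist NPW; 0% = agonist plus vehicle and 100% = vehicle alone without agonist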
MCHR1 antag: antagonizes human MCHR1, a GPR7 antagonist counter-screen | shares compounds with GPR7 antagonist | MCHR1-expressing cells, fluorescence antagonist assay | inhibition, % at 4.4 µM | 62% of 2,400 active | AID 2148;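 further: 0% = vehicle with agonist and 100% = vehicle without agonist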
OX1R Ca confirm: OX1R (human) antagonism, confirmed. CHO/OX1R cells, orexin A calcium Fluo-8 fluorescence. inhibition, % at 5 µM. shares compounds with OX1R antag-2. 38% of 1,100 active; in the data active means inhibition above about 29%;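 further: 0% = agonist challenge alone and 100% = reference antagonist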
CHO Ca counter: counter-screen: parental CHO calcium response change, triplicate | shares compounds with OX1R antag-2 | parental CHO-K1, ATP-induced calcium, Fluo-8 fluorescence | inhibition, % at 5.6 µM | 9.3% of 1,100 active | AID 492965;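 active means inhibition above a per-plate limit, the mean inhibition of that plate's test compounds plus 3 SD, cut at about 25% in these data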;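 further: 0% = ATP challenge with DMSO and 100% = DMSO without ATP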
OX1R HTRF confirm: confirmation of human orexin 1 receptor antagonists, HTRF format; shares compounds with OX1R antag-1; OX1R-expressing cells, HTRF antagonist assay; inhibition, % at 6.6 µM; 49% of 1,800 active; in the data active means inhibition above about 55%;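 further: CHO cells expressing OX1R stimulated with orexin A at about EC80; 0% = agonist challenge alone and 100% = reference antagonist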
CHO-K1 HTRF: counter-screen: parental CHO-K1 HTRF response; shares compounds with OX1R antag-1; 48% of 1,800 active; parental CHO-K1 cells, HTRF counterscreen; inhibition, % at 6.6 µM; in the data active means inhibition above about 17%;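 further: 0% = agonist challenge with vehicle and 100% = vehicle alone without agonist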
TAAR1 nonsel count: counter-screen for TAAR1 antagonists: nonselective antagonists | shares compounds with TAAR1 antag | counterscreen cell line, calcium fluorescence, antagonist mode | inhibition, % at 3 µM | 77% of 2,400 active;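 further: CHO-Ga16 host cells stimulated with ATP at an EC80 level; 0% = agonist EC80 plus vehicle and 100% = vehicle without agonist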
TAAR1 ant conf: human TAAR1 antagonism, confirmed; 40% of 2,400 active; AID 651785; inhibition, % at 3 µM; shares compounds with TAAR1 antag; TAAR1-expressing cells, fluorescence antagonist read-out; in the data active means inhibition above about 49%;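 further: CHO-Ga16 host cells challenged with agonist PEA near its EC80; 0% = agonist at EC80 plus vehicle and 100% = vehicle with no agonist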
Ga16 ag counter: counter-screen for TAAR1 antagonists: nonselective Ga16 agonists. Ga16-expressing cells, calcium fluorescence, agonist counterscreen. activation, % at 3 µM. 18% of 2,400 active. shares compounds with TAAR1 antag; in the data active means activation above about 12%;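 further: 0% = vehicle wells and 100% = saturating stimulus response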
TAAR1 ag count: counter-screen for human TAAR1 antagonists: TAAR1 agonists; shares compounds with TAAR1 antag; hTAAR1 cell line, fluorescence activation, agonist mode; activation, % at 3 µM; 2% of 2,400 active; in the data active means activation above about 37%;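 further: CHO cells stably expressing TAAR1 with calcium dye readout; 0% = DMSO vehicle and 100% = full agonist response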
Active calls of the source: *. Unless noted, no stated cut-off is given here; in the data, active means inhibition above about 22%; inactive means the rest.

How did COc1cccc(CN2C(=O)C(C)N(C(=O)c3c(F)cccc3F)c3ccccc32)c1 (stereo not drawn) do in these assays?
TAAR1 agonist: 4; OX1R antag-1: 26; CHO parental Ca: 22; TAAR1 antag: 47; OX1R antag-2: 33; GPR7 antagonist: 1; OX1R Ca confirm: -2; CHO Ca counter: -4

What do the screens show for `COCc1cc(C)nc(SCc2ccccc2Cl)c1C#N`?
TAAR1 agonist: 1; OX1R antag-1: -3; CHO parental Ca: -11; TAAR1 antag: 8; OX1R antag-2: -27; GPR7 antagonist: -8

What do the screens show for `CSc1sccc1/C=N/O`?
TAAR1 agonist: 2; OX1R antag-1: 9; CHO parental Ca: 3; TAAR1 antag: -1; OX1R antag-2: 1; GPR7 antagonist: 6

Results for CCOC(=O)c1cc(-c2ccccc2)nc2c1c(C)nn2-c1ccccn1 ?
TAAR1 agonist: 16; OX1R antag-1: 7; CHO parental Ca: -26; TAAR1 antag: 53*; OX1R antag-2: -36; GPR7 antagonist: 46*; GPR7 antag conf: 28*; MCHR1 antag: 34*; TAAR1 nonsel count: 22*; TAAR1 ant conf: 28; Ga16 ag counter: 8; TAAR1 ag count: 14

Results for O=C(Nc1ccc2c(c1)CCCN2C(=O)c1cccs1)c1c(F)cccc1Cl ?
TAAR1 agonist: 1; OX1R antag-1: 14; CHO parental Ca: -8; TAAR1 antag: 59*; OX1R antag-2: -18; GPR7 antagonist: 26*; GPR7 antag conf: 16; MCHR1 antag: 41*; TAAR1 nonsel count: 22*; TAAR1 ant conf: 43; Ga16 ag counter: 8; TAAR1 ag count: 13

What do the screens show for `COc1ccc(CCNC2CC(=O)N(CCc3ccccc3)C2=O)cc1OC` (stereo not drawn)?
TAAR1 agonist: -1; OX1R antag-1: 7; CHO parental Ca: -15; TAAR1 antag: 8; OX1R antag-2: -33; GPR7 antagonist: 0

What do the screens show for `CCOC(=O)c1nn(-c2ccccc2C)c(=O)c(C#N)c1C`?
TAAR1 agonist: 5; OX1R antag-1: 127*; CHO parental Ca: 2; TAAR1 antag: 9; OX1R antag-2: -6; GPR7 antagonist: 29*; GPR7 antag conf: -12; MCHR1 antag: 3; OX1R HTRF confirm: 65*; CHO-K1 HTRF: 43*

What do the screens show for `O=S(=O)(NC1CC1)c1ccc(S(=O)(=O)N2CCCc3ccccc32)cc1`?
TAAR1 agonist: 4; OX1R antag-1: 37*; CHO parental Ca: 1; TAAR1 antag: 43; OX1R antag-2: 82*; GPR7 antagonist: 22*; GPR7 antag conf: 30*; MCHR1 antag: 28*; OX1R Ca confirm: 60*; CHO Ca counter: 5; OX1R HTRF confirm: 62*; CHO-K1 HTRF: -1

What do the screens show for `COc1ccc(OC)c(NC(=O)c2cccc(N3C(=O)C4C5C=CC(C6CC56)C4C3=O)c2)c1` (stereo not drawn)?
TAAR1 agonist: 11; OX1R antag-1: 9; CHO parental Ca: -7; TAAR1 antag: 75*; OX1R antag-2: -31; GPR7 antagonist: 24*; GPR7 antag conf: 22; MCHR1 antag: 69*; TAAR1 nonsel count: 46*; TAAR1 ant conf: 62*; Ga16 ag counter: 13*; TAAR1 ag count: 10

What do the screens show for `CCOC(=O)c1c(C)[nH]c(C)c1S(=O)(=O)NCCc1ccc(SC)cc1`?
TAAR1 agonist: 5; OX1R antag-1: 26; CHO parental Ca: -5; TAAR1 antag: -16; OX1R antag-2: -2; GPR7 antagonist: -4

What do the screens show for `COCCCNC(=O)/C=C1\Sc2ccccc2N(Cc2ccccc2F)C1=O`?
TAAR1 agonist: 2; OX1R antag-1: 86*; CHO parental Ca: -19; TAAR1 antag: -7; OX1R antag-2: 4; MCHR1 antag: 12; OX1R HTRF confirm: 77*; CHO-K1 HTRF: 3

Results for COc1ccccc1N(CC(=O)NC1CCCC1)C(=O)c1oc(C(C)(C)C)cc1C ?
TAAR1 agonist: 20; OX1R antag-1: 52*; CHO parental Ca: -24; TAAR1 antag: 9; OX1R antag-2: 41*; GPR7 antagonist: 44*; GPR7 antag conf: 37*; MCHR1 antag: 48*; OX1R Ca confirm: 20; CHO Ca counter: 3; OX1R HTRF confirm: 64*; CHO-K1 HTRF: 1

How did CC1(C)CC(N=c2cc(-c3ccccc3)oc3ccc(Cl)cc23)CC(C)(C)N1 do in these assays?
TAAR1 agonist: 1; TAAR1 antag: 6; GPR7 antagonist: -14

How did CC1(C)CC(C(CCN(Cc2ccccc2)C(=O)c2ccco2)c2ccc(F)cc2)CCO1 (stereo not drawn) do in these assays?
TAAR1 agonist: 5; OX1R antag-1: 8; CHO parental Ca: -10; TAAR1 antag: 73*; OX1R antag-2: -3; GPR7 antagonist: 31*; GPR7 antag conf: 37*; MCHR1 antag: 60*; TAAR1 nonsel count: 41*; TAAR1 ant conf: 54*; Ga16 ag counter: 6; TAAR1 ag count: 0

How did Cc1cc(C)n(CC(=O)Nc2ccc3c(c2)OCO3)c(=O)c1C#N do in these assays?
TAAR1 agonist: 2; OX1R antag-1: 24; CHO parental Ca: 5; TAAR1 antag: -4; OX1R antag-2: 4

High-throughput results from PubChem BioAssay.
